Experimental findings from ChEMBL document CHEMBL5576109, “Hydantoin derivative dimers as broad-spectrum antimicrobial agents against ESKAPE pathogens with enhanced killing rate and stability” (RSC Med Chem, 2024) are described below.

For test [1], the system named is Staphylococcus aureus. Description: Antibacterial activity against Staphylococcus aureus ATCC 29213 assessed as reduction bacterial growth after 16 hrs by TECAN SPARK microplate reader analysis. Type of test: functional. In a few lines: (§1)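 Single colony grown overnight in 4 mL TSB at 37 °C, diluted 100-fold and grown to mid-log phase. Compounds 2-fold serially diluted in TSB and mixed 1:1 with bacteria in TSB (1 × 10^6 CFU/mL). Incubated 16 h at 37 °C, then A600 read. MIC taken as the lowest concentration giving complete growth inhibition.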

Another test relates to Pseudomonas aeruginosa. Briefly: Antibacterial activity against Pseudomonas aeruginosa CMCC 10104 assessed as reduction bacterial growth after 16 hrs by TECAN SPARK microplate reader analysis. In kind it is functional. In a few lines: as §1
The test system of another test is Acinetobacter baumannii. Briefly: Antibacterial activity against Acinetobacter baumannii ATCC 19606 assessed as reduction bacterial growth after 16 hrs by TECAN SPARK microplate reader analysis. In kind it is functional. In a few lines: as §1
A further test has as its system Klebsiella pneumoniae. Briefly: Antibacterial activity against Klebsiella pneumoniae ATCC 10031 assessed as reduction bacterial growth after 16 hrs by TECAN SPARK microplate reader analysis. In kind it is functional. In a few lines:
as §1

Test [2] deals with Staphylococcus aureus. Briefly: Bactericidal activity against Staphylococcus aureus ATCC 29213 assessed as reduction in colony forming units at 1 to 4 times of MIC by time-kill kinetics assay. Type of test: functional, organism-based. As to conditions: time 15-120 min, TDE = time-dependent effect. In a few lines:
(§2)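 Bacteria grown at 37 °C to mid-log phase and diluted to 1 × 10^6 CFU/mL. […] Mixtures diluted 10^2–10^4-fold and plated on TSB agar; colonies counted after 20 h at 37 °C.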

For test [3], the system named is Escherichia coli. Description: Bactericidal activity against Escherichia coli ATCC 25922 assessed as reduction in colony forming units incubated for 15 to 120 mins by time-kill kinetics assay. As to conditions: time 15-120 min. In kind it is functional, organism-based. The method in brief:
as §2

In test [4] the test system is Escherichia coli. Briefly: Bactericidal activity against Escherichia coli ATCC 25922 assessed as reduction in colony forming units at 1 to 4 times of MIC by time-kill kinetics assay. Type of test: functional, organism-based. Conditions: time 15-120 min, TDE = time-dependent effect. In a few lines: as §2
Test [5] has as its system Staphylococcus aureus. Description: Bactericidal activity against Staphylococcus aureus ATCC 29213 assessed as inhibition of bacterial growth at 1 to 4 times of MIC measured within 1 hr mins by time-kill kinetics assay relative to control. In kind it is functional. The method in brief: as §2
Test [6] relates to Staphylococcus aureus. Description: Antibacterial activity against Staphylococcus aureus ATCC 29213 assessed as inhibition of bacterial growth by measuring fold increase in MIC compound preincubated at 80 degree C for 1 hr followed by bacterial culture addition and measured after 16 to 18 hrs by TECAN SPARK microplate reader analysis. In kind it is functional. As to conditions: time 16-18 hrs.

In test [7] the test system is Staphylococcus aureus. Description: Antibacterial activity against Staphylococcus aureus ATCC 29213 assessed as inhibition of bacterial growth by measuring fold increase in MIC measured after 16 to 18 hrs in presence of NaCl by TECAN SPARK microplate reader analysis. Type of test: functional. Conditions: time 16-18 hrs. In a few lines:
(§3)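 Salt/serum stability. Exponential-phase bacteria incubated 16–18 h with compound in medium supplemented with 10 mM NaCl, 10 mM KCl, 10 mM MgCl2, 10% DMEM or 10% FBS. Stability judged from the change in MIC.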

Test [8] deals with Escherichia coli. Description: Antibacterial activity against Escherichia coli ATCC 25922 assessed as inhibition of bacterial growth by measuring fold increase in MIC compound preincubated at 40 degree C for 1 hr followed by bacterial culture addition and measured after 16 to 18 hrs by TECAN SPARK microplate reader analysis. Type of test: functional. Conditions: time 16-18 hrs.

For test [9], the system named is Escherichia coli. Briefly: Antibacterial activity against Escherichia coli ATCC 25922 assessed as inhibition of bacterial growth by measuring fold increase in MIC compound preincubated at 120 degree C for 1 hr followed by bacterial culture addition and measured after 16 to 18 hrs by TECAN SPARK microplate reader analysis. Conditions: time 16-18 hrs. Type of test: functional.

Test [10] concerns Escherichia coli. Briefly: Antibacterial activity against Escherichia coli ATCC 25922 assessed as inhibition of bacterial growth by measuring fold increase in MIC measured after 16 to 18 hrs in presence of NaCl by TECAN SPARK microplate reader analysis. Type of test: functional. As to conditions: time 16-18 hrs. In a few lines: as §3
The subject of test [11] is Escherichia coli. Briefly: Antibacterial activity against Escherichia coli ATCC 25922 assessed as inhibition of bacterial growth by measuring fold increase in MIC measured after 16 to 18 hrs in presence of MgCl2 by TECAN SPARK microplate reader analysis. Type of test: functional. Conditions: time 16-18 hrs. In a few lines: as §3
Test [12] relates to Staphylococcus aureus. Description: Drug resistance, ratio of MIC for Staphylococcus aureus ATCC 29213 after 25 passages to MIC for Staphylococcus aureus ATCC 29213 after initial exposure. In kind it is functional. Conditions: time 16 hrs. The method in brief:
(§4)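 Serial passage resistance selection: after each broth MIC determination, bacteria from the 1/2 MIC well were withdrawn and diluted to 1 × 10^6 CFU/mL for the next MIC measurement. Repeated for 25 passages; MIC after passage 25 compared with the initial MIC.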

The subject of test [13] is Escherichia coli. Description: Drug resistance, ratio of MIC for Escherichia coli ATCC 25922 after 25 passages to MIC for Escherichia coli ATCC 25922 after initial exposure. Type of test: functional. The method in brief:
as §4

The test system of test [14] is Staphylococcus aureus. Description: Induction of cytoplasmic membrane depolarization in Staphylococcus aureus ATCC 29213 assessed as increase in fluorescence intensity by DiSC3(5) staining based analysis. Type of test: functional, organism-based. The method in brief: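 Mid-log cells washed in 5 mM HEPES/5 mM glucose and resuspended at 10^6 CFU/mL in glucose/HEPES/100 mM KCl (1:1:1). DiSC3(5) added and fluorescence (Ex 622 / Em 670 nm) followed for 30 min at 37 °C until minimal. Compound then added and the fluorescence rise recorded.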

The subject of test [15] is Escherichia coli. Description: Induction of ROS generation in Escherichia coli ATCC 25922 assessed as fold increase in fluorescence intensity at 0.5 MIC concentration incubated for 30 mins by DCFH-DA staining based analysis. Conditions: 0.5 h. Type of test: functional. In a few lines: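 Overnight 37 °C cultures washed three times and resuspended in PBS, diluted to OD600 0.1, and mixed with DCFH-DA (5 µM). Treated with a range of compound concentrations for 30 min at 37 °C in the dark. Fluorescence read at Ex 488 / Em 530 nm.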

Test [16] relates to Staphylococcus aureus. Briefly: Induction of inner membrane permeabilization in Staphylococcus aureus ATCC 29213 assessed as increase in fluorescence intensity incubated for 1 hr by propidium iodide staining based TECAN SPARK microplate reader analysis. In kind it is functional, organism-based. The method in brief: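 Overnight 37 °C cultures resuspended in PBS and diluted to OD600 0.1. Propidium iodide added (5 µM final) for 30 min. Treated with a range of compound concentrations for 1 h in the dark; fluorescence read at Ex 535 / Em 615 nm.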

Test [17] concerns Staphylococcus aureus. Briefly: Induction of morphological changes in Staphylococcus aureus ATCC 29213 assessed as cell collapse at 8 time of MIC for 6 hrs by scanning electron microscopy. Type of test: functional, organism-based. The method in brief:
(§5)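 Mid-log cells exposed to compound for 6 h at 37 °C alongside untreated controls. Cells pelleted (3000 rpm, 15 min), washed four times in PBS, and fixed with 2.5% glutaraldehyde. Dehydrated through graded ethanol, critical-point dried and gold-coated, then imaged by SEM.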

The subject of test [18] is Staphylococcus aureus. Briefly: Induction of morphological changes in Staphylococcus aureus ATCC 29213 assessed as cellular inclusion leakage at 8 time of MIC for 6 hrs by scanning electron microscopy. Type of test: functional, organism-based. The method in brief:
as §5

Test [19] concerns Escherichia coli. Briefly: Induction of morphological changes in Escherichia coli ATCC 25922 assessed as cell shrinkage at 8 time of MIC for 6 hrs by scanning electron microscopy. In kind it is functional, organism-based. The method in brief: as §5
Test [20] concerns Escherichia coli. Briefly: Induction of membrane disruption in Escherichia coli ATCC 25922 assessed as increase in red fluorescence at 8 times of MIC for 6 hrs by Hoechst 33342 and propidium iodide staining based confocal microscopic analysis. Type of test: functional, organism-based.

Structures are written as SMILES. Values after ≈ are worked out from the molar mass of the structure shown. Active and inactive are the calls of the source. The rule behind the calls is not given here.

By MIC is commonly meant the lowest concentration that inhibits growth of the organism. With `CCCCCCN1C(=O)[C@H](CCCCNC(=N)N)N(Cc2ccc(-c3ccc(CN4C(=O)N(CCCCCC)C(=O)[C@@H]4CCCCNC(=N)N)cc3)cc2)C1=O`, the MIC with Staphylococcus aureus [1] was determined as 1.95 µg/mL (≈ 2.52 µM); with Pseudomonas aeruginosa it was 15.6 µg/mL (≈ 20.2 µM); with Acinetobacter baumannii, 15.6 µg/mL (≈ 20.2 µM); in the test with Klebsiella pneumoniae, 7.81 µg/mL (≈ 10.1 µM). Besides, the Activity entry was “Tde” in the test with Staphylococcus aureus [2]; “Dose-Dependent Effect” with Escherichia coli [3]; “Tde” in the test on Escherichia coli [4]; “Dose-Dependent Effect” in the test on Staphylococcus aureus [14]; “Dose-Dependent Effect” in the test with Staphylococcus aureus [16]. In addition, the “inhibition (INH)” value in the test on Staphylococcus aureus [5] was 100%. Further, the “fold change (FC)” value in the test on Staphylococcus aureus [6], with Staphylococcus aureus [7], in the test with Escherichia coli [8], in the test with Escherichia coli [9], in the test on Escherichia coli [10] and in the test with Escherichia coli [11] was 1 each time. Also, in the test on Escherichia coli [15], the “fold change (FC)” value is reported as approximately 2. Moreover, the Ratio entry in the test on Staphylococcus aureus [12] and in the test with Escherichia coli [13] was “<=4” in each case. The result in the test with Staphylococcus aureus [17], with Staphylococcus aureus [18], in the test with Escherichia coli [19] and in the test on Escherichia coli [20] was Active.
